≈ marks a conversion by molar mass, not a printed value.

The values that follow come from ChEMBL document CHEMBL1806474, “Diversity oriented design of various hydrazides and their in vitro evaluation against Mycobacterium tuberculosis H37Rv strains” (2011).

Format in all cases: functional
Assay [1] deals with Mycobacterium tuberculosis. The assay can be described thus: Growth inhibition of Mycobacterium tuberculosis H37Rv ATCC 27294 after 5 to 8 days by microplate alamar blue assay. For orientation: Alamar Blue is a resazurin reagent that responds to reducing activity.
Assay [2] has as its system Mycobacterium tuberculosis. The assay can be described thus: Antimycobacterial activity against Mycobacterium tuberculosis H37Rv ATCC 27294 after 5 to 8 days by microplate alamar blue assay.
Assay [3] has as its system Mycobacterium tuberculosis. The assay can be described thus: Antimycobacterial activity against Mycobacterium tuberculosis. In outline: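 Radiometric BACTEC 460 assay in 7H12 broth (BACTEC-12B, 4 mL) with M. tuberculosis H37Rv ATCC 27294. Inoculum came from 7H9/glycerol/0.05% Tween 80 cultures at OD550 0.45–0.55, diluted to reach GI 999 in five days. Compounds were from 1 mg/mL DMSO stocks, with DMSO controls. GI was read daily at 37 °C, 5–8 days. % inhibition = [1 − (GI test/GI control)] × 100. MIC was set against a 1:100 diluted control.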

Setting [4] is: Mycobacterium tuberculosis, H37Rv ATCC 27294.

For `O=C1Nc2ccccc2C(=O)/C1=N/Nc1ccccc1`, in assay [1], the “growth inhibition (GI)” value is on record as 97%. This compound also showed an MIC99 in assay [2] (setting [4]) of less than 6.25 µg/mL.
The matching figures for `O=C1Nc2cc([N+](=O)[O-])ccc2C(=O)/C1=N/Nc1ccc(Br)cc1`: 100% and less than 6.25 µg/mL.
On the same counts, the results for `O=C1Nc2cc([N+](=O)[O-])ccc2C(=O)/C1=N/Nc1ccccc1-c1ccccc1` are 100% and less than 6.25 µg/mL.
Take `Cc1c(Cl)cccc1N/N=C1\C(=O)Nc2cc([N+](=O)[O-])ccc2C1=O`: the “growth inhibition (GI)” value in assay [1] came out at 98%. In assay [2] (setting [4]), this compound yielded an MIC99 of less than 6.25 µg/mL.
As to `O=C1Nc2ccc(Cl)cc2C(=O)/C1=N/Nc1ccc(Cl)cc1`, the “growth inhibition (GI)” value in assay [1] is given as 98%. In assay [2] (setting [4]), the MIC99 is less than 6.25 µg/mL.
On the same counts, the results for `Cc1cccc(N/N=C2\C(=O)Nc3c(cccc3[N+](=O)[O-])C2=O)c1` are 95% and less than 6.25 µg/mL.
The matching figures for `CN1C(=O)/C(=N\Nc2ccccc2[N+](=O)[O-])C(=O)c2ccccc21`: 94% and less than 6.25 µg/mL.
On the same counts, the results for `O=C1Nc2c(ccc(Cl)c2Cl)C(=O)/C1=N/Nc1ccc([N+](=O)[O-])cc1` are 89% and less than 6.25 µg/mL.
`O=C1Nc2c(ccc(Cl)c2Cl)C(=O)/C1=N/Nc1ccccc1`: the “growth inhibition (GI)” value in assay [1] worked out at 85%. The compound further displayed an MIC99 in assay [2] (setting [4]) of less than 6.25 µg/mL.
The matching figures for `O=C1Nc2c(cccc2[N+](=O)[O-])C(=O)/C1=N/Nc1cccc(Cl)c1`: 82% and less than 6.25 µg/mL.
On the same counts, the results for `O=C1Nc2c(cccc2[N+](=O)[O-])C(=O)/C1=N/Nc1ccccc1[N+](=O)[O-]` are 80% and less than 6.25 µg/mL.
The matching figures for `O=C1Nc2c(cccc2[N+](=O)[O-])C(=O)/C1=N/Nc1ccc(Cl)c(Cl)c1`: 79% and less than 6.25 µg/mL.
Consider `Cc1cccc(N/N=C2\C(=O)Nc3cc(Cl)ccc3C2=O)c1`, for which, in assay [1], the “growth inhibition (GI)” value stood at 70%. The MIC99 in assay [2] (setting [4]) is less than 6.25 µg/mL.
The matching figures for `O=C1Nc2cc([N+](=O)[O-])ccc2C(=O)/C1=N/Nc1ccc(Cl)c(F)c1`: 70% and less than 6.25 µg/mL.
The matching figures for `O=C1Nc2ccc(Cl)cc2C(=O)/C1=N/Nc1ccccc1[N+](=O)[O-]`: 64% and less than 6.25 µg/mL.
The matching figures for `O=C1Nc2c(cccc2[N+](=O)[O-])C(=O)/C1=N/Nc1ccc(Cl)cc1`: 61% and less than 6.25 µg/mL.
For the compound `O=C1Nc2c(cccc2[N+](=O)[O-])C(=O)/C1=N/Nc1cccc([N+](=O)[O-])c1`, the “growth inhibition (GI)” value in assay [1] is reported as 60%. In assay [2] (setting [4]), this compound displayed an MIC99 of less than 6.25 µg/mL.
As for `O=C1Oc2ccc3ccccc3c2C(=O)/C1=N/Nc1ccc([N+](=O)[O-])cc1`, the “growth inhibition (GI)” value in assay [1] is recorded as 94%. This compound also yielded an MIC99 in assay [2] (setting [4]) of less than 6.25 µg/mL.
With `O=C1Oc2ccc3ccccc3c2C(=O)/C1=N/Nc1ccc(Cl)cc1`, the “growth inhibition (GI)” value in assay [1] is 88%. The MIC99 in assay [2] (setting [4]) was less than 6.25 µg/mL.
As for `Cc1cccc(N/N=C2\C(=O)Oc3ccc4ccccc4c3C2=O)c1C`, the “growth inhibition (GI)” value in assay [1] amounted to 64%. For the same compound, the MIC99 in assay [2] (setting [4]) was less than 6.25 µg/mL.
The matching figures for `O=C1Oc2ccc3ccccc3c2C(=O)/C1=N/Nc1ccccc1`: 62% and less than 6.25 µg/mL.
Take `Cc1cc(C)cc(N/N=C2\C(=O)Oc3ccc4ccccc4c3C2=O)c1`: the “growth inhibition (GI)” value in assay [1] turned out to be 58%. Further, the MIC99 in assay [2] (setting [4]) is less than 6.25 µg/mL.
The matching figures for `COc1ccc(N/N=C2\C(=O)Oc3ccc4ccccc4c3C2=O)cc1`: 55% and less than 6.25 µg/mL.
On the same counts, the results for `O=C1Oc2ccc(-c3ccccc3)cc2C(=O)/C1=N/Nc1ccccc1[N+](=O)[O-]` are 25% and less than 6.25 µg/mL.
On the same counts, the results for `Cc1cccc(N/N=C2\C(=O)Oc3ccc(-c4ccccc4)cc3C2=O)c1` are 23% and less than 6.25 µg/mL.
In the case of `O=C1Oc2ccc(-c3ccccc3)cc2C(=O)/C1=N/Nc1c(Cl)cccc1Cl`, the “growth inhibition (GI)” value in assay [1] stood at 23%. In assay [2] (setting [4]), this compound came in with an MIC99 of less than 6.25 µg/mL.
On the same counts, the results for `O=C1Oc2ccc(-c3ccccc3)cc2C(=O)/C1=N/Nc1cccc(F)c1Cl` are 19% and less than 6.25 µg/mL.
Regarding `O=C1Oc2ccc(-c3ccccc3)cc2C(=O)/C1=N/Nc1ccc(F)cc1`, the “growth inhibition (GI)” value in assay [1] is listed as 18%. The compound also had an MIC99 in assay [2] (setting [4]) of less than 6.25 µg/mL.
On the same counts, the results for `Cc1ccccc1N/N=C1\C(=O)Oc2ccc(-c3ccccc3)cc2C1=O` are 17% and less than 6.25 µg/mL.
On the same counts, the results for `CC(=O)c1c(C)[nH]c(C(=O)N/N=C/c2ccc(C)cc2)c1C` are 92% and less than 6.25 µg/mL.
The matching figures for `CC(=O)c1c(C)[nH]c(C(=O)N/N=C/c2ccc([N+](=O)[O-])cc2)c1C`: 32% and less than 6.25 µg/mL.
For the compound `CC(=O)c1c(C)[nH]c(C(=O)N/N=C/c2cccc(Cl)c2)c1C`, in assay [1], the “growth inhibition (GI)” value is recorded as 29%. This compound also came in with an MIC99 in assay [2] (setting [4]) of less than 6.25 µg/mL.
On the same counts, the results for `CC(=O)c1c(C)[nH]c(C(=O)N/N=C/c2cccc([N+](=O)[O-])c2)c1C` are 18% and less than 6.25 µg/mL.
On the same counts, the results for `CC(=O)c1c(C)[nH]c(C(=O)N/N=C/c2ccc(N(C)C)cc2)c1C` are 18% and less than 6.25 µg/mL.
`CCCc1cc(=O)oc2c3c(c4c(c12)OC(C)(C)C=C4)O[C@H](C)[C@@H](C)[C@@H]3O` [CALANOLIDE A] registered an MIC in assay [3] of 3.13 µg/mL (≈ 8.45 µM).
In the case of `CO[C@H]1/C=C/O[C@@]2(C)Oc3c(C)c(O)c4c(O)c(c(/C=N/N5CCN(C)CC5)c(O)c4c3C2=O)NC(=O)/C(C)=C\C=C\[C@H](C)[C@H](O)[C@@H](C)[C@@H](O)[C@@H](C)[C@H](OC(C)=O)[C@@H]1C` [RIFAMPIN], the MIC97 in assay [2] worked out at 0.015 µg/mL (≈ 0.0182 µM). The compound further returned an MIC95 in assay [2] (setting [4]) of 0.25 µg/mL (≈ 0.304 µM).

As usually defined, the MIC99 is an inhibitory concentration at the 99% level, which refers to growth in some studies and to a panel of isolates in others. As usually defined, the MIC is the smallest concentration in the dilution series that meets the test's criterion for growth inhibition.
